In paper PMC11847389 (BMC Chemistry, 2025):

What was measured:
[1] = Pharmacokinetic study of pirtobrutinib in rats; format: in vivo, Sprague–Dawley rats
In short: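 Six male Sprague–Dawley rats (8 weeks, 230 g ± 10 g), fasted 12 h, got a single intragastric 10 mg·kg-1 suspension in 0.5% CMC-Na. Ophthalmic-vein blood (200 µL, EDTA-K2) was drawn pre-dose and at 0.25–48 h; plasma was frozen at -80 °C. Plasma underwent cold-methanol protein precipitation with IS, then C18 UHPLC-MS/MS (0.5–500 ng/mL calibration). Parameters came from non-compartmental analysis.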

[2] = Stability of pirtobrutinib in rat plasma under different storage conditions; format: in vitro ADME; settings: for Stability RE %: n = 6
In short: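 Blank rat plasma was spiked 1:10 with working solution to make QCs of 1, 25 and 400 ng/mL, six replicates each. These were held at room temperature 4 h, in the autosampler at 4 °C 24 h, through three freeze-thaw cycles, or at -80 °C 30 days. Samples then underwent cold-methanol protein precipitation with IS and UHPLC-MS/MS; RSD% and RE% were reported.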

[3] = ref package insert of JAYPIRCA, cited from earlier work
[4] = in vitro, independent of concentration; ref package insert of JAYPIRCA; cited from earlier work
[5] = test system: CYP3A4, UGT1A8 and UGT1A9; settings: ref package insert of JAYPIRCA; cited from earlier work
[6] = cited from earlier work
mutant BTK C481S = settings: cited from earlier work
mutant BTK C481T = settings: cited from earlier work
mutant BTK C481R = settings: cited from earlier work
CLL/SLL patients = settings: 323 patients; cited from earlier work
[7] = test system: patients with covalent BTKi-pretreated CLL; settings: cited from earlier work
[8] = male, Sprague-Dawley, rat, plasma, po, 10 mg/kg

plasma concentration at last sampling timepoint ([1]; 48 h after intragastric 10 mg·kg−1, LLOQ 0.5 ng/ml): below the LLOQ
concentration at 0.25 h ([1]; male, Sprague-Dawley, rat, plasma, oral, 10 mg·kg−1): 140 ng/mL
AUC(0-inf) [1, 8]: 2350 ± 582 ng·h/mL
AUC(0-t) [1, 8]: 2340 ± 578 ng·h/mL
Cmax [1, 8]: 344 ± 56.6 ng/mL
MRT inf [1, 8]: 5.15 ± 0.94 h
MRT last [1, 8]: 5.05 ± 0.923 h
Tmax [1, 8]: 1.08 ± 0.736 h
half-life [1, 8]: 2.95 ± 0.121 h
Stability RE % ([2]; 1.0 ng/mL, autosampler 4 ℃, 24 h after preparation): -6.9%
Stability RE % ([2]; 25 ng/mL, autosampler 4 ℃, 24 h after preparation): -9.4%
Stability RE % ([2]; 400 ng/mL, autosampler 4 ℃, 24 h after preparation): -11.7%
Stability RE% value, three QC samples ([2]; all four storage conditions, absolute (±) value): < 11.7%
Stability RE % ([2]; rat plasma, 1.0 ng/mL, -80 ℃, 30 days): -1.8%
Stability RE % ([2]; rat plasma, 1.0 ng/mL, room temperature, 4 h): 0%
Stability RE % ([2]; rat plasma, 1.0 ng/mL, three freeze-thaw): -3.7%
Stability RE % ([2]; rat plasma, 25 ng/mL, -80 ℃, 30 days): 9.4%
Stability RE % ([2]; rat plasma, 25 ng/mL, room temperature, 4 h): 1.7%
Stability RE % ([2]; rat plasma, 400 ng/mL, three freeze-thaw): 6.0%
Stability in plasma ([2]; several storage and handling conditions): stable
Structure (SMILES): COc1ccc(F)cc1C(=O)NCc1ccc(-c2nn([C@@H](C)C(F)(F)F)c(N)c2C(N)=O)cc1 [Pirtobrutinib]
mean apparent clearance ([3]; (37.2%) printed as spread): 2.05 L/h
median time to reach peak plasma concentration (tmax) ([3]; range 0.833 to 4.15 h): approximately 2 h
effective half-life [3]: approximately 19 h
absolute bioavailability ([3]; single oral 200 mg dose, range 75.9–90.9%): 85.5%
human protein binding [4]: 96%
metabolism in vitro [5]: primarily metabolized by CYP3A4 and direct glucuronidation by UGT1A8 and UGT1A9
permeability in vitro [6]: high
inhibition of autophosphorylation of Y223 (mutant BTK C481S): can inhibit
inhibition of autophosphorylation of Y223 (mutant BTK C481T): can inhibit
inhibition of autophosphorylation of Y223 (mutant BTK C481R): can inhibit
dose-limiting toxicities (CLL/SLL patients): no dose-limiting toxicities
patients discontinuing medication due to treatment-related AEs (CLL/SLL patients): 1%
ORR versus venetoclax monotherapy [7]: significantly higher
